These compounds were tested on Rattus norvegicus (assay: Antiischemic activity in Langendorff perfused Wistar rat assessed as ratio of ischemic area to total area at 40 mg/kg, ip). Conditions: route intraperitoneal.
Type: functional

| SMILES | Ratio |
| --- | --- |
| COc1ccccc1CN1CC2(CC(C)(C)Oc3ccccc32)OCC1=O (racemic) | 25% |
| COc1cccc(CN2CCOC3(C2)CC(C)(C)Oc2ccc(Br)cc23)c1 (racemic) | 29% |
| CC1(C)CC2(CN(Cc3ccccc3)CCO2)c2cc(Br)ccc2O1 (racemic) | 31% |
| CC1(C)CC2(CN(Cc3ccc(N)cc3)C(=O)CO2)c2cc(Br)ccc2O1 (racemic) | 22% |
| Cc1ccc(CN2CC3(CC(C)(C)Oc4ccc(Br)cc43)OCC2=O)cc1 (racemic) | 22% |
| CC1(C)CC2(CN(Cc3ccc(C(F)(F)F)cc3)C(=O)CO2)c2cc(Br)ccc2O1 (racemic) | 42% |
| COc1ccccc1CN1CC2(CC(C)(C)Oc3ccc(Br)cc32)OCC1=O (racemic) | 28% |
| CC1(C)CC2(CN(Cc3ccc(Br)cc3)CCO2)c2cc(Br)ccc2O1 (racemic) | 16% |
| CC1(C)CC2(CN(Cc3ccc(Br)cc3)CCO2)c2ccccc2O1 (racemic) | 35% |
| COc1ccccc1CN1CCOC2(C1)CC(C)(C)Oc1ccccc12 (racemic) | 34% |
| COc1cccc(CN2CC3(CC(C)(C)Oc4ccccc43)OCC2=O)c1 (racemic) | 41% |
| Cc1ccc(CN2CCOC3(C2)CC(C)(C)Oc2ccc(Br)cc23)cc1 (racemic) | 29% |
| COc1ccc(CN2CC3(CC(C)(C)Oc4ccccc43)OCC2=O)cc1 (racemic) | 29% |
| CC1(C)CC2(CN(Cc3ccc(N)cc3)CCO2)c2cc(Br)ccc2O1 (racemic) | 39% |
| CC1(C)CC2(CN(Cc3ccc(Br)cc3)C(=O)CO2)c2cc(Br)ccc2O1 (racemic) | 47% |
| COc1cccc(CN2CCOC3(C2)CC(C)(C)Oc2ccccc23)c1 (racemic) | 17% |
| COc1ccccc1CN1CCOC2(C1)CC(C)(C)Oc1ccc(Br)cc12 (racemic) | 30% |
| Cc1ccc(CN2CC3(CC(C)(C)Oc4ccccc43)OCC2=O)cc1 (racemic) | 23% |
| COc1cccc(CN2CC3(CC(C)(C)Oc4ccc(Br)cc43)OCC2=O)c1 (racemic) | 29% |
| Cc1ccc(CN2CCOC3(C2)CC(C)(C)Oc2ccccc23)cc1 (racemic) | 47% |
| COc1ccc(CN2CCOC3(C2)CC(C)(C)Oc2ccccc23)cc1 (racemic) | 26% |

The compounds below were run on Rattus norvegicus (assay: Cardioprotective activity in Langendorff perfused Wistar rat assessed as rate pressure product at 40 mg/kg, ip recorded after 30 mins of global ischemia followed by 120 mins of reperfusion). Conditions: route intraperitoneal.
Type: functional
Outline: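 Adult male Wistar rats (260-350 g) given the compound ip in DMSO (40 mg/kg; cromakalim 1 mg/kg), then after 2 h anaesthetised with pentobarbital (100 mg/kg ip) and heparinized (100 UI ip). Hearts on Langendorff apparatus with an LV balloon (end-diastolic 5-10 mmHg). 30 min equilibration, 30 min global no-flow ischemia, 120 min reperfusion. RPP at 120 min expressed as % of preischemic RPP.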

| SMILES | Activity |
| --- | --- |
| COc1ccccc1CN1CC2(CC(C)(C)Oc3ccccc32)OCC1=O (racemic) | 36% |
| COc1cccc(CN2CCOC3(C2)CC(C)(C)Oc2ccc(Br)cc23)c1 (racemic) | 42% |
| CC1(C)CC2(CN(Cc3ccccc3)CCO2)c2cc(Br)ccc2O1 (racemic) | 42% |
| CC1(C)CC2(CN(Cc3ccc(N)cc3)C(=O)CO2)c2cc(Br)ccc2O1 (racemic) | 52% |
| Cc1ccc(CN2CC3(CC(C)(C)Oc4ccc(Br)cc43)OCC2=O)cc1 (racemic) | 38% |
| CC1(C)CC2(CN(Cc3ccc(C(F)(F)F)cc3)C(=O)CO2)c2cc(Br)ccc2O1 (racemic) | 47% |
| COc1ccccc1CN1CC2(CC(C)(C)Oc3ccc(Br)cc32)OCC1=O (racemic) | 42% |
| CC1(C)CC2(CN(Cc3ccc(Br)cc3)CCO2)c2cc(Br)ccc2O1 (racemic) | 53% |
| CC1(C)CC2(CN(Cc3ccc(Br)cc3)CCO2)c2ccccc2O1 (racemic) | 43% |
| COc1ccccc1CN1CCOC2(C1)CC(C)(C)Oc1ccccc12 (racemic) | 65% |
| COc1cccc(CN2CC3(CC(C)(C)Oc4ccccc43)OCC2=O)c1 (racemic) | 29% |
| Cc1ccc(CN2CCOC3(C2)CC(C)(C)Oc2ccc(Br)cc23)cc1 (racemic) | 57% |
| COc1ccc(CN2CC3(CC(C)(C)Oc4ccccc43)OCC2=O)cc1 (racemic) | 27% |
| CC1(C)CC2(CN(Cc3ccc(N)cc3)CCO2)c2cc(Br)ccc2O1 (racemic) | 30% |
| CC1(C)CC2(CN(Cc3ccc(Br)cc3)C(=O)CO2)c2cc(Br)ccc2O1 (racemic) | 23% |
| COc1cccc(CN2CCOC3(C2)CC(C)(C)Oc2ccccc23)c1 (racemic) | 38% |
| COc1ccccc1CN1CCOC2(C1)CC(C)(C)Oc1ccc(Br)cc12 (racemic) | 59% |
| Cc1ccc(CN2CC3(CC(C)(C)Oc4ccccc43)OCC2=O)cc1 (racemic) | 44% |
| COc1cccc(CN2CC3(CC(C)(C)Oc4ccc(Br)cc43)OCC2=O)c1 (racemic) | 27% |
| Cc1ccc(CN2CCOC3(C2)CC(C)(C)Oc2ccccc23)cc1 (racemic) | 35% |
| COc1ccc(CN2CCOC3(C2)CC(C)(C)Oc2ccccc23)cc1 (racemic) | 61% |
